Laboratory results reported in ChEMBL document CHEMBL3351549, “Discovery of a Potent and Selective BCL-XL Inhibitor with in Vivo Activity” (ACS Med Chem Lett, 2014).
Calls of active or inactive are those of the source. No cut-off for these calls is given here.

Experiments:
[1] = biological target: T1, Bcl-2-like protein 1 (Homo sapiens, UniProt Q07817); experiment: Inhibition of BCL-XL (unknown origin) incubated for 1 hr by TR-FRET assay
[2] = biological target: Apoptosis regulator Bcl-2 (Homo sapiens, UniProt P10415); experiment: Inhibition of BCL-2 (unknown origin) incubated for 1 hr by TR-FRET assay
Apoptosis regulator Bcl-2, sequence (P10415 whole entry): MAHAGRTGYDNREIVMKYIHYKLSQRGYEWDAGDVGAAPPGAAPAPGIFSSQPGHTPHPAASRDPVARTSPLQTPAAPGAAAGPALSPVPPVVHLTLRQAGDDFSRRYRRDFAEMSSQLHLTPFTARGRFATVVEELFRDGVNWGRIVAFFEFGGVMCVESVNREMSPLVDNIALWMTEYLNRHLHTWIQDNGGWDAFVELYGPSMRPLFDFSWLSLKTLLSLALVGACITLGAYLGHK

[3] = biological target: T1, Bcl-2-like protein 1; experiment: Inhibition of BCL-XL (unknown origin) incubated for 1 hr in presence of 1% human serum by TR-FRET assay
[4] = Cytotoxicity against BCL-XL-dependent human NCI-H146 cells in presence of 10% human serum
[5] = Cytotoxicity against BCL-XL-dependent human NCI-H146 cells in presence of 10% human serum incubated for 48 hrs by Cell titerGlo reagent based assay; assay type: functional; conditions: NCI-H146, 48 h
[6] = biological target: T1, Bcl-2-like protein 1; experiment: Binding affinity to BCL-XL (unknown origin)
[7] = Cmax in SCID-Beige mouse at 5 mg/kg, ip; assay type: ADME, organism-based; design: dose 5 mg/kg, route intraperitoneal; conditions: in vivo
Summary of the method: (§1)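 Nontumor-bearing SCID-Beige mice got a single IP dose of 5 mg/kg. Vehicle was 5% DMSO, 10% EtOH, 20% Cremophor ELP and 65% DSW. Pharmacokinetic parameters were taken from plasma exposure after the single dose.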

[8] = Tmax in SCID-Beige mouse at 5 mg/kg, ip; assay type: ADME, organism-based; design: dose 5 mg/kg, route intraperitoneal; conditions: in vivo; summary of the method: as §1
[9] = AUC in SCID-Beige mouse at 5 mg/kg, ip; assay type: ADME, organism-based; design: dose 5 mg/kg, route intraperitoneal; conditions: plasma; summary of the method: as §1
[10] = Drug concentration in SCID-Beige mouse at 5 mg/kg, ip after 12 hrs; assay type: ADME, organism-based; design: dose 5 mg/kg, route intraperitoneal; conditions: in vivo, read-out: Drug uptake; summary of the method: as §1
[11] = biological target: T2, Bcl-2-like protein 2 (Homo sapiens, UniProt Q92843); experiment: Binding affinity to BCL-W (unknown origin)
T2 sequence (Q92843 whole entry): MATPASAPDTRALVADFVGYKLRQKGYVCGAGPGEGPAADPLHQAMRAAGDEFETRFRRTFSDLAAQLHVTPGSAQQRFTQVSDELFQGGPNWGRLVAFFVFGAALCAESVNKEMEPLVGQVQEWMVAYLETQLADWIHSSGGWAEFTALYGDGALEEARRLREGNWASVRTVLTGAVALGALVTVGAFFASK

[12] = biological target: Induced myeloid leukemia cell differentiation protein Mcl-1 (Homo sapiens, UniProt Q07820); experiment: Binding affinity to MCL1 (unknown origin)
Induced myeloid leukemia cell differentiation protein Mcl-1, sequence (Q07820 whole entry): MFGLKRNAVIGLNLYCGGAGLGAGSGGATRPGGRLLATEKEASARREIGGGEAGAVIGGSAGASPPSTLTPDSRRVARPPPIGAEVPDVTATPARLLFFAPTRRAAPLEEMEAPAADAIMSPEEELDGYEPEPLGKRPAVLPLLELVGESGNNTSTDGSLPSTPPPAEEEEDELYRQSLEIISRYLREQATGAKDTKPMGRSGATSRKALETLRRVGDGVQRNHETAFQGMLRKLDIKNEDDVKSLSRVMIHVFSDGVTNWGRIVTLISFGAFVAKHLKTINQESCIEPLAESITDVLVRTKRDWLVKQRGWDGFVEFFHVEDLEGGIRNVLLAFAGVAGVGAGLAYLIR

[13] = system: Mus musculus; experiment: Reduction in platelets count in SCID-Beige mouse at 5 mg/kg, ip after 6 hrs; assay type: functional, organism-based; design: dose 5 mg/kg
Summary of the method: (§2)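 Nontumor-bearing female SCID-Beige mice received a single IP dose of 5 mg/kg in the 5% DMSO/10% EtOH/20% Cremophor ELP/65% DSW vehicle. Blood was taken by retro-orbital bleed at regular intervals after dosing and platelets were counted.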

[14] = system: Mus musculus; experiment: Reduction in platelets count in SCID-Beige mouse at 5 mg/kg, ip after 72 hrs; assay type: functional, organism-based; design: dose 5 mg/kg; summary of the method: as §2
[15] = Antitumor activity against BCL-XL-dependent human NCI-H146 cells xenografted in SCID-Beige mouse assessed as tumor growth inhibition at 5 mg/kg, ip for 14 days; assay type: functional; conditions: route intraperitoneal
Summary of the method: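 Female SCID-Beige mice carried subcutaneous NCI-H146 xenografts and were dosed at 5 mg/kg IP QD ×14, or with an equal volume of vehicle (5% DMSO/10% EtOH/20% Cremophor ELP/65% DSW). There were 5 mice per time point. Tumor volume was calculated as W²·L·0.5 from perpendicular diameters and tracked over time. Treated and untreated groups were compared by Student's t test (p < 0.05).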

T1 sequence (Q07817 whole entry): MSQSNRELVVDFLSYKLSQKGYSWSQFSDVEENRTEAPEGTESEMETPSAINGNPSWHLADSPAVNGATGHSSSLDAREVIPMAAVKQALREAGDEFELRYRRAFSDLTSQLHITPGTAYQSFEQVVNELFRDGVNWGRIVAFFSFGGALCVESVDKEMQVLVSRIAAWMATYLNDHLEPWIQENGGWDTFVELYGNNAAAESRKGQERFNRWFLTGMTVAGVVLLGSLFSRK

Ki [1] [nM]	Ki [2] [µM]	Ki [3] [nM]	SMILES	EC50 [5] [µM]	further results
< 0.01	0.24		CN(C)CCCNc1ncnc2c1cnn2-c1ccc(OCCCc2sc(N3CCc4cccc(C(=O)Nc5nc6ccccc6s5)c4C3)nc2C(=O)O)cc1		
2.22	0.1	41.1	O=C(Nc1nc2ccccc2s1)c1cccc2c1CN(c1nc(C(=O)O)c(CCOc3cccc(-n4ncc5cncnc54)c3)s1)CC2		
			NCc1ccc(OCCCc2sc(-c3ccc4c(c3)/C(=N/Nc3nc5ccccc5s3)CCC4)nc2C(=O)O)cc1		EC50 [4]: 0.55 µM
	0.28	0.41	CN(C)CC#Cc1ccc(OCCCc2sc(N3CCc4cccc(C(=O)Nc5nc6ccccc6s5)c4C3)nc2C(=O)O)c(Cl)c1	0.18	
0.02		0.28	CN(C)CC#Cc1ccc(OCCCc2sc(N3CCc4cccc(C(=O)Nc5nc6ccccc6s5)c4C3)nc2C(=O)O)cc1	0.6	
< 0.01		0.03	CN1CCN(CCCNc2ncnc3c2cnn3-c2ccc(OCCCc3sc(N4CCc5cccc(C(=O)Nc6nc7ccccc7s6)c5C4)nc3C(=O)O)cc2)CC1		
		55.4	O=C(Nc1nc2ccccc2s1)c1cccc2c1CN(c1nc(C(=O)O)c(CCCCOc3ccc(-n4ncc5cncnc54)cc3)s1)CC2		
			c1ccc(-n2ncc3cncnc32)cc1		Kd [6]: 4000 µM
< 0.01	0.08	0.1	CN(C)CC#Cc1ccc(OCCCc2sc(N3CCc4cccc(C(=O)Nc5nc6ccccc6s5)c4C3)nc2C(=O)O)c(F)c1 [A-1155463]	0.065	Cmax [7]: 1800 nM; Tmax [8]: 2 h; AUC [9]: 9.19 µM·h; concentration at 12 h [10]: 180 nM; Ki [11]: 0.019 µM; Ki [12]: > 0.44 µM; inhibition [13]: Active; inhibition [14]: inactive; Imax [15]: 44%
12.4	0.09	320	O=C(Nc1nc2ccccc2s1)c1cccc2c1CN(c1nc(C(=O)O)c(CCOc3ccc(-n4ncc5cncnc54)cc3)s1)CC2 [A-1107969]		
0.042	0.17	0.38	O=C(Nc1nc2ccccc2s1)c1cccc2c1CN(c1nc(C(=O)O)c(CCCOc3ccc(-n4ncc5cncnc54)cc3)s1)CC2		
0.34	0.22	10.4	O=C(Nc1nc2ccccc2s1)c1cccc2c1CN(c1nc(C(=O)O)c(CCCOc3cccc(-n4ncc5cncnc54)c3)s1)CC2		
0.03	0.09	0.33	CN(C)CC#Cc1cc(F)c(OCCCc2sc(N3CCc4cccc(C(=O)Nc5nc6ccccc6s5)c4C3)nc2C(=O)O)cc1F	0.126	
0.01	0.088	1.12	CN(C)CC#Cc1ccc(OCCCc2sc(N3CCc4cccc(C(=O)Nc5nc6ccccc6s5)c4C3)nc2C(=O)O)cc1F	0.051	
< 0.01	0.15	0.99	O=C(Nc1nc2ccccc2s1)c1cccc2c1CN(c1nc(C(=O)O)c(CCCOc3ccc(-n4cccn4)cc3)s1)CC2		
